Laboratory results: ChEMBL document CHEMBL1122280, “Analogues of hycanthone and lucanthone as antitumor agents” (1983)

How the values were obtained:
P388 [1] = assay: In vivo antitumor activity against P-388 lymphocytic leukemia in mice treated with a dose of 25 mg/kg; format: functional, Mus musculus
Outline: (§1)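 Mice bearing P-388 leukemia were dosed once daily for 5 days, or once daily for 9 days for the two reference parent drugs. Activity is expressed as a T/C value.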

P388 [2] = assay: In vivo antitumor activity against P-388 lymphocytic leukemia in mice treated with a dose of 12.5 mg/kg; format: functional, Mus musculus; outline: as §1
P388 [3] = assay: In vivo antitumor activity against P-388 lymphocytic leukemia in mice treated with a dose of 50 mg/kg; format: functional, Mus musculus; outline: as §1
P388 [4] = assay: In vivo antitumor activity against P-388 lymphocytic leukemia in mice treated with a dose of 100 mg/kg for 2 days; format: functional, Mus musculus; details: in the assay text read “for 5 days” for “for 2 days”
P388 [5] = assay: In vivo antitumor activity against P-388 lymphocytic leukemia in mice treated with a dose of 25 mg/kg for 2 days; format: functional, Mus musculus; details: in the assay text read “for 5 days” for “for 2 days”
P388 [6] = assay: In vivo antitumor activity against P-388 lymphocytic leukemia in mice treated with a dose of 200 mg/kg for 5 days
P388 [7] = assay: In vivo antitumor activity against P-388 lymphocytic leukemia in mice treated with a dose of 50 mg/kg for 2 days; format: functional, Mus musculus; details: in the assay text read “for 5 days” for “for 2 days”
P388 [8] = assay: In vivo antitumor activity against P-388 lymphocytic leukemia in mice treated with a dose of 18.75 mg/kg for 2 days; format: functional, Mus musculus
Outline: (§2)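 P-388 leukemia-bearing mice received the drug on only 2 days, day 1 and day 4 after inoculation. Activity is expressed as a T/C value.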

P388 [9] = assay: In vivo antitumor activity against P-388 lymphocytic leukemia in mice treated with a dose of 37.5 mg/kg for 2 days; format: functional, Mus musculus; outline: as §2
P388 [10] = assay: In vivo antitumor activity against P-388 lymphocytic leukemia in mice treated with a dose of 9.88 mg/kg for 2 days; format: functional, Mus musculus; outline: as §2
P388 [11] = assay: In vivo antitumor activity against P-388 lymphocytic leukemia in mice treated with a dose of 75 mg/kg for 2 days; format: functional, Mus musculus; outline: as §2
P388 [12] = assay: In vivo antitumor activity against P-388 lymphocytic leukemia in mice treated with a dose of 200 mg/kg; format: functional, Mus musculus; outline: as §1
P388 [13] = assay: In vivo antitumor activity against P-388 lymphocytic leukemia in mice treated with a dose of 100 mg/kg; format: functional, Mus musculus; outline: as §1
P388 [14] = assay: In vivo antitumor activity against P-388 lymphocytic leukemia in mice treated with a dose of 60 mg/kg; format: functional, Mus musculus; outline: as §1

Work on `CCN(CC)CCNc1ccc(C)c2oc3ccc(O)cc3c(=O)c12` yielded a T/C (P388 [1]) of 106, a T/C (P388 [2]) of 106 and a T/C (P388 [3]) of 117.

With `CN(C)CCNc1ccc(CO)c2sc3ccc(O)cc3c(=O)c12` the T/C (P388 [4]) was 194, the T/C (P388 [5]) was 160 and the T/C (P388 [6]) was 222. It also gave a T/C (P388 [7]) of 175.

In the case of `CCN(CC)CCNc1ccc(CO)c2sc3ccc(O)cc3c(=O)c12`, the T/C (P388 [8]) is reported as 207, the T/C (P388 [9]) is reported as 179 and the T/C (P388 [10]) is reported as 163. It also gave a T/C (P388 [11]) of 207.

For `CCN(CC)CCNc1ccc(CO)c2oc3ccc(O)cc3c(=O)c12`, the T/C (P388 [12]) was 163, the T/C (P388 [3]) was 181 and the T/C (P388 [13]) was 214.

With `CN(C)CCNc1ccc(CO)c2sc3ccccc3c(=O)c12` the T/C (P388 [1]) was 94, the T/C (P388 [3]) was 114 and the T/C (P388 [13]) was 150.

With `CCN(CC)CCNc1ccc(CO)c2sc3ccccc3c(=O)c12` [HYCANTHONE] the T/C (P388 [14]) was 165.

`Cc1ccc(NCCN(C)C)c2c(=O)c3cc(O)ccc3oc12` was tested, and the T/C (P388 [1]) was 106, the T/C (P388 [2]) was 99 and the T/C (P388 [3]) was 108.

Work on `CCN(CC)CCNc1ccc(C)c2sc3ccccc3c(=O)c12` [LUCANTHONE] yielded a T/C (P388 [13]) of 158.

In the case of `CN(C)CCNc1ccc(CO)c2oc3ccc(O)cc3c(=O)c12`, the T/C (P388 [12]) is reported as 128 and the T/C (P388 [3]) is reported as 170.
